# Shown are actives, neighbours in structure and some others; about 2.1% of the full set was active somewhere.
# STK33 kinase inh = blocks human STK33 kinase activity | purified STK33, MBP phosphorylation, ADP-Glo luminescence | inhibition, % at 10 µM | 0.073% of 320,000 active;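 active = inhibition at or above 25%, using the most active replicate where run in duplicate; inactive = inhibition below 25%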
# GSK3 alpha inh = inhibitors of human GSK-3 alpha kinase. 0.1% of 320,000 active. ADP-Glo luminescence, 60 min. P49840. AID 2650. inhibition, % at 10 µM;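 active = more than half of replicates show inhibition above 20%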;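 note: GST-tagged GSK-3 alpha with peptide substrate and 25 µM ATP; 0% = DMSO neutral wells and 100% = GW8510 positive control wells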
# Target sequence (P49840 whole entry, looked up): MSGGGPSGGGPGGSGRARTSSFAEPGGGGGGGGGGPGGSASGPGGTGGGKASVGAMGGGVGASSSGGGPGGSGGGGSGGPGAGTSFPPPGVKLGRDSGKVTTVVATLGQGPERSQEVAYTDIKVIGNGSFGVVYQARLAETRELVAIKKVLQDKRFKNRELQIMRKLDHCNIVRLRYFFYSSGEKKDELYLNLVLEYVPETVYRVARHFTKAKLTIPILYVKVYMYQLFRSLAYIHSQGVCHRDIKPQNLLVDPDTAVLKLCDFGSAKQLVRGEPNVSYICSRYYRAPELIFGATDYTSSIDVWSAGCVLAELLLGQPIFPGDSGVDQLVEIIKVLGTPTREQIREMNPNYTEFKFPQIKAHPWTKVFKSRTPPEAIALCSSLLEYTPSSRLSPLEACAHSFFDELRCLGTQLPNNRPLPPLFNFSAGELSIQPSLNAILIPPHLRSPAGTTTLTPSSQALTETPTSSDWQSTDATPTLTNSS
# MEKK3 PB1 HTS = MEKK3-MEK5 PB1 interaction, increase or decrease | Q99759 | bead-based flow cytometry, Alexa488-MEK5 binding to MEKK3; actives lie on both sides; 0 = blocked by unlabeled MEK5, 100 = vehicle | binding response (% of control), % at 10 µM | 1.4% of 290,000 active;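 active = binding response more than 3 SD above or below the average of its plate-row segment, actives on both sides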;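 note: Alexa488 bead fluorescence after subtracting the streptavidin-only scavenger bead signal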
# GSK3beta inhib = human GSK3beta kinase inhibition; AID 2097; 0.038% of 300,000 active; activity score (negative = inhibition), % at 10 µM; GST-GSK3beta kinase, ADP-Glo luminescence, 60 min; active compounds read low; P49841;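 active = more than half of replicate wells score below -50%, meaning over 50% inhibition versus plate controls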;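 note: 0% = median DMSO wells and -100% = median GW8510 positive control wells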
#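 Assay system: GST-fused GSK3beta enzyme, cell-free / Medium: Tris pH 7.5 buffer with MgCl2, DTT, BSA, heparin / Also added: peptide substrate plus 25 µM ATP (final) / Compound: 10 µM single point / Timing: kinase reaction with compound 60 min at room temperature / Detection: ADP-Glo luminescence / Benchmarks: DMSO neutral wells and GW8510 at 20 µM as positive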
# MEKK2mut PB1 HTS = signal of MEK5 binding to mutant human MEKK2 PB1 domain. bead flow cytometry, Alexa488-MEK5 binding to MEKK2 mutant. percent response, % at 10 µM. 0.35% of 290,000 active. AID 1530; in the data active = percent response above about 24%, passing the limit was not always enough
# MEKK2 WT-MEK5 = raises or lowers MEK5 binding to wildtype human MEKK2 PB1 domain. bead flow cytometry, Alexa488-MEK5 binding to MEKK2 WT; actives lie on both sides. binding response (% of control), % at 10 µM. Q9Y2U5. AID 1531. 1.1% of 290,000 active; in the data active = binding response below about 67% or above about 130%
# * marks the source's active call; other numbers are inactive results; nt = not tested or not shown; [ ] = dose if it differs, or a comment.
SMILES,STK33 kinase inh,GSK3 alpha inh,MEKK3 PB1 HTS,GSK3beta inhib,MEKK2mut PB1 HTS,MEKK2 WT-MEK5
CCOc1ccc(N/C=C\C(=O)c2ccc3c(c2)OCO3)cc1,0,-3,102,2,2,103
Nc1nc(C23CC4CC(CC(C4)C2)C3)[nH]c(=O)n1,0,0,97,-1,1,98
CCS(=O)(=O)N1N=C(c2cccc(NS(C)(=O)=O)c2)CC1c1cccs1 (stereo not given),1,3,13*[inhibitor],-2,24*,nt
CCn1c(C)c(C(C)=O)cc(C#N)c1=O,0,-1,104,1,-3,102
CN(C)c1ccc(NC(=O)CN2CCC(NC(=O)C3CCCCC3)CC2)cc1,-1,2,103,-1,30*,137*
CCc1ccc(CCC(=O)Nc2ncc(Cc3ccccc3Cl)s2)o1,-1,0,163*,-2,1,113
CCOCCC(=O)Nc1nnc(CCc2ccccc2)s1,-12,1,107,0,7,107
COc1cc(OC)c(C2N(c3ccc(Cl)cc3)C(=O)C3CCCN32)cc1OC (stereo not given),3,-1,96,-1,13,10*
C=CCn1c(SCC(=O)Nc2ccc(Cl)cn2)nnc1C1CC1,1,32,100,-2,4,104
Cc1ncc(/C=C2\C(=O)Nc3ccccc32)[nH]1,76*,7,95,0,-3,95
C=CCC(Nc1ccccc1)c1ccc(OC)c(OC)c1 (stereo not given),-1,-2,96,-1,-2,102
O=C(O)CCCNc1cc(N2CCN(C(=O)c3ccco3)CC2)c2noc3c2c1C(=O)c1ccccc1-3,14,8,67*[inhibitor],0,-11,60*[inhibitor]
COc1ccc(-c2csc(N)n2)cc1,0,0,93,2,-1,96
O=S(=O)(c1ccc(-c2csc(Nc3ccc(Br)cc3)n2)cc1)N1CCCC1,-3,1,106,1,7,-4.0*
COc1ccc(-n2c(SCC(=O)Nc3cc(C)on3)nc3ccccc3c2=O)cc1Cl,0,-4,92,2,83*,nt
CC(C)CC1NC(=O)N(CC(=O)Nc2ccc3c(c2)CCC3)C1=O (stereo not given),-2,-2,110,1,-1,100
CC(C)NC(=O)Nc1n[nH]c(Nc2ccc(Cl)cc2)n1,1,52*,95,1,-7,90
Cn1cc(/C=C2\SC(=S)N(NC(=O)c3cccc(Cl)c3)C2=O)c2ccccc21,nt,nt,88,nt,-9,48*[inhibitor]
CCn1c(C)c(C)c2cc(C(=O)NCCN3CCOCC3)ccc21,-1,2,95,0,1,98
O=C(CSc1nc(N2CCCCC2)nc(N2CCCCC2)n1)c1ccccc1,28*,0,108,2,6,102
Cc1ccc(S(=O)(=O)Nc2cc3c(C(=O)Nc4ccccc4)c(C)oc3c3ccccc23)cc1,0,-1,101,1,4,104
COCCCNc1nc(N)c([N+](=O)[O-])c(N2CCCCCC2)n1,0,54*,102,0,5,99
COC(=O)CN1C(=O)[C@H]2[C@@H](c3ccc(C)o3)N3C(=O)CN(Cc4ccccn4)C(=O)[C@@]3(Cc3ccccc3)[C@H]2C1=O,2,6,101,1,-5,97
COc1ccc(NC(=O)COc2ccc(/C=C/c3cc[n+](C)cc3)cc2OC)cc1,0,2,98,-1,-1,103
Cc1ccc2nc(N(CCN(C)C)C(=O)/C=C/c3cccs3)sc2c1,nt,nt,97,0,-1,98
SMILES,STK33 kinase inh,GSK3 alpha inh,MEKK3 PB1 HTS,GSK3beta inhib,MEKK2mut PB1 HTS,MEKK2 WT-MEK5
COC(=O)Cn1ncn2cccc2c1=O,-1,nt,106,2,6,110
Cn1nc(C(F)(F)F)c(-c2ccccc2)c1NC(=O)c1nccnc1C(=O)O,-2,-3,92,7,-12,92
COc1cc(O)c(CC=C(C)C)c(O)c1C(=O)CCc1ccc(O)cc1,0,-2,105,-6,1,104
Cn1c(SCC(=O)Nc2ccc(Cl)cn2)nnc1C1CC1,-1,51*,100,-30,-4,98
CN(C)/C=C/C(=O)c1ccc2noc(-c3ccccc3)c2c1,45*,10,102,-1,-1,101
Nc1nc(NCC2CCCO2)nc(NCC2CCCO2)c1[N+](=O)[O-] (stereo not given),0,52*,107,0,17,106
CCn1c2ccc(/C(C)=N\O)cc2c2cc(/C(C)=N\O)ccc21,37*,2,98,1,-6,98
COc1ccc(N(CC(=O)Nc2ccc(C(N)=O)cc2)S(=O)(=O)c2ccc(C)c([N+](=O)[O-])c2)cc1,0,2,102,0,6,-7.0*
O=c1nc(N/N=C/c2ccccn2)cn[nH]1,3,4,3.0*[inhibitor],2,-18,4.0*[inhibitor]
O=C(Nc1ccsc1C(=O)O)c1ccccc1Cl,0,-3,108,14,11,109
C#CC[N+]1(CC#Cc2ccccc2)CCOCC1,-2,0,102,0,3,103
Cc1ccc2occ(/C=C/C(=O)O)c(=O)c2c1,-2,1,95,0,9,99
COc1cccc2sc(N(CCCN(C)C)C(=O)c3ccc(S(=O)(=O)N4CCc5ccccc5C4)cc3)nc12,2,11,107,-3,38*,192*
CC(CN1CCN(C)CC1)OC(=O)c1cccc(Cl)c1 (stereo not given),0,1,100,4,0,108
COC(=O)CC1=C(C(=O)OC)C(c2cccs2)C(C#N)=C(N)O1 (stereo not given),-2,nt,108,0,3,104
COc1ccc(C(=O)Nc2c(C)ccc3nsnc23)cc1[N+](=O)[O-],-1,1,100,4,-3,100
Cc1nc2nc(SCC(=O)N3CCOCC3)nn2c(C)c1Cc1c(F)cccc1Cl,1,-4,2.0*[inhibitor],3,-15,2.0*[inhibitor]
O=C1Nc2ccccc2C1=Nc1ccc(F)cc1,0,-1,101,3,9,108
COC(=O)c1cc(NC(=O)c2cccc(Cl)c2)c(=O)oc1/C=C/Nc1cc(C)cc(C)c1,1,0,68*[inhibitor],0,558*,nt
Cc1ccc(NC(=O)COC(=O)c2cc(Cl)ccc2Cl)c(Br)c1,26*,10,102,0,-1,102

# From PubChem BioAssay
